Screens: PubChem BioAssay, several laboratories
SR-BI HDL uptake: blocks mouse SR-BI lipid uptake from DiI-HDL; 0.96% of 320,000 active; inhibition, % at 12.5 µM; ldlA[mSR-BI] CHO cells, DiI-HDL uptake fluorescence, 3 h; Q61009;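 active = mean replicate inhibition of at least 70% and a set share of replicates each scoring 70 or more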;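 note: 0% = median of neutral control wells and 100% = median of positive control wells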
Target sequence (Q61009 whole entry, looked up): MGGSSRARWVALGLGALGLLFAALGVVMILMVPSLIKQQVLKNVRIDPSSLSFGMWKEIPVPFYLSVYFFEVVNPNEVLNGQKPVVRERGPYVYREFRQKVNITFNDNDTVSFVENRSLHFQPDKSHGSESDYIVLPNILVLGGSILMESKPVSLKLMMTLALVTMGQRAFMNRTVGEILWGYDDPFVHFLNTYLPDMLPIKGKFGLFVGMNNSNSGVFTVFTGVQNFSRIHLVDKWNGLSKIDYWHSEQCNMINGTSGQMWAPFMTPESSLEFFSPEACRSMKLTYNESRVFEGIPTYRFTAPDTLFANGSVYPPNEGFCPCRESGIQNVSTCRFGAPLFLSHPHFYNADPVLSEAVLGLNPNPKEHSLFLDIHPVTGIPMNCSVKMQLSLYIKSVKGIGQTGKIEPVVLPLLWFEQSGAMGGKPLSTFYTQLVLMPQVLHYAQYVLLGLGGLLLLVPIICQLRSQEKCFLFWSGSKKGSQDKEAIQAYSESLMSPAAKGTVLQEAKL
SR-BI uptake up: activators of SR-BI mediated HDL lipid uptake | AID 504775 | activation, % at 12.5 µM | CHO ldlA[mSR-BI] cells, DiI-HDL uptake fluorescence, 3 h; 100 = double the neutral-control signal | 0.096% of 320,000 active;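 active = mean replicate activation of at least 60% and every replicate at or above 60%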;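 note: 0% = median plate neutral-control signal and 100% = twice that signal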
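System: CHO ldlA[mSR-BI] cells / Medium: HEPES-buffered (25 mM, pH 7.4) F12 plus 0.5% BSA / Probe or stimulus: labelled HDL, 10 µg/mL / Doses: single compound concentration, delivered by pin transfer / Schedule: 3 h, 37 °C / Measured by: DiI fluorescence, bottom read / Measure: cell-associated DiI fluorescence as measure of HDL uptake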
V-ATPase pHluor: alters yeast V-ATPase proton transport. S. cerevisiae, pHLuorin cytosolic pH fluorescence. response, % at 10 µM. 0.37% of 350,000 active. AID 504577; in the data active = response mostly above about 7.3%, no sharp cut-off; inactive = mostly below about 5.4%; note: actives read high
CaV13 ICDI inh: Primary screen for inhibitors of IQ motif and Ca2+-dependent inactivation inhibitor domain binding in CACNA1D, Förster resonance energy transfer in living cells, …; HEK cells, CFP/YFP FRET ICDI-IQ, plate reader, 10 min; percent FRET-ratio fall versus neutral wells; inhibition, % at 12.3 µM; 0.098% of 340,000 active;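 active = mean replicate inhibition of at least 30% and at least 1% of replicates passing that level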;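 note: 0% = median of the neutral control wells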
NTR1 agonist: agonists of human neurotensin receptor NTR1; P30989; NTR1-U2OS beta-arrestin-GFP spot imaging, agonist mode; activation, % at 20 µM; 0.17% of 330,000 active; AID 493036;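 active = activation at or above 40% of the spot to cytoplasm intensity ratio, with at least 20 cells analyzed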;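 note: 0% = DMSO without peptide and 100% = 100 nM NTR1 peptide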
Vif inh: inhibitors of HIV Vif; HEK293T cells, Vif self-association by quenched fluorescence, imaging, 24 h; inhibition, % at 7.49 µM; 0.35% of 340,000 active; AID 602346; in the data active = inhibition above about 50%, passing the limit was not always enough
An asterisk follows results filed as active; ? = inconclusive; . = no result shown. In the library only some 1.7% were active in any assay of this set; here they are far more common.

SMILES | SR-BI HDL uptake | SR-BI uptake up | V-ATPase pHluor | CaV13 ICDI inh | NTR1 agonist | Vif inh
Cc1cc(Br)c(OCc2ccc(C(=O)N/N=C3\CC4CC=CC34)cc2)c(Br)c1 (stereo not given) | 84.1* | -84.1 | -0.6 | -4.8 | 3.8 | -4.2
O=C(CSc1nn(-c2ccc(Cl)cc2)c(=S)s1)N1CCN(C(=O)c2ccco2)CC1 | 84.4* | -84.4 | 5.1 | . | 1.1 | 21.6
COc1cc2c(cc1NC(=O)c1cccc(Br)c1)CCCC2 | 73.1* | -73.1 | 0.3 | 6.9 | 7.1 | 16.1
COc1ccc(C(=O)Nc2cccc(OC(=O)c3ccc(C)c(C)c3)c2)cc1 | 6.0 | -6.0 | -3.9 | -0.1 | 1.7 | 42.4
Cc1cc(-c2ccccc2)c2ccc(NC(=O)C(C)(C)C)nc2n1 | -88.8 | ? | -0.5 | 45.4* | 6.2 | -16.8
CCOc1ccc(N(C(=O)/C=C/C(=O)Nc2cc(C)on2)C(C(=O)NC2CCCC2)c2ccccc2C)cc1 (stereo not given) | -14.7 | 14.7 | 7.5 | -8.4 | 4.4 | -3.6
O=C1CCc2ccccc2N1 | -11.8 | 11.8 | 1.5 | -4.3 | 0.3 | -3.8
O=C(/C=C/c1ccc(Cl)cc1)N1CCN(CCN2C(=O)c3cccc4cccc(c34)C2=O)CC1 | 77.9* | -77.9 | -0.4 | -4.3 | . | -2.3
C[C@@H]1CN(C(=O)OC(C)(C)C)CCN1c1ccc(N2CCN(Cc3ccccc3)[C@@H](C)C2)c(C#N)c1 | . | . | . | -5.6 | . | .
CN(Cc1ccccc1)C(=O)c1cccc(NC(=O)Cc2ccc(NC(=O)C3CCN(C(=O)C4CCCC4)CC3)cc2)c1 | 65.7 | -65.7 | 0.0 | -6.4 | . | -11.6
Cc1cccc2nc(CSc3nc4ccc([N+](=O)[O-])cc4[nH]3)c(Br)n12 | 8.8 | -8.8 | -3.2 | -7.6 | 7.9 | 54.4*
Nc1c(-c2ccccn2)cnn1-c1nc(-c2ccc(F)cc2)cs1 | 66.5 | -66.5 | 4.0 | -6.3 | 9.2 | -3.4
O=C(O)c1ccc2c(=O)n(-c3ccc(F)cc3)c(=S)[nH]c2c1 | -9.7 | 9.7 | 13.3* | -13.1 | 0.8 | -1.3
COc1ccc2nc(/C=N/NC(=O)[C@@H]3CCCN3C(=O)OC(C)(C)C)ccc2c1 | 22.3 | -22.3 | -1.6 | -4.1 | 0.4 | 8.5
COc1ccc(CCN2CC(C(=O)NCc3cccc4[nH]ccc34)CCC2=O)cc1 (stereo not given) | -12.4 | 12.4 | 0.5 | -5.7 | 0.8 | -5.8
Cc1ccc(S(=O)(=O)CCC(=O)c2cccc([N+](=O)[O-])c2)cc1 | -26.8 | 26.8 | 27.9* | -2.4 | 0.5 | -5.6
COc1ccc(NS(=O)(=O)c2cccc(C(=O)NCCCN3CCOCC3)c2)cc1 | 11.1 | -11.1 | -1.8 | -1.8 | -0.2 | -11.3
CCCCCc1ccc(-c2cn(Cc3ccc(C)cc3)nn2)cc1 | -21.0 | 21.0 | -5.6 | -4.9 | 2.1 | -5.9
CCOc1ccc(NC(=O)CN(C)C(=O)c2ccccc2CCc2ccccc2)cc1OCC | 94.1* | -94.1 | -0.4 | -1.6 | 10.5 | -11.8
COc1ccc(NC(=O)Cn2nnc(C(=O)NCCc3ccccc3)c2N)cc1 | -4.2 | 4.2 | -2.3 | -5.4 | 3.4 | -7.3
O=c1oc2cc(O)ccc2cc1-c1nc2ccccc2o1 | . | . | . | 38.0* | . | 10.0
Cc1ccc(NS(=O)(=O)c2ccc3c(c2)n(C)c(=O)n3C)cc1 | -135.3 | 135.3* | -3.1 | . | -0.7 | -3.2
Cc1sc(NC(=O)COc2ccccc2)c(C#N)c1-c1ccccc1 | -1.5 | 1.5 | 0.2 | -5.2 | 8.1 | -12.4
CSc1cccc(NC(=O)N2CCc3ccc(NC(=O)c4ccccn4)cc3C2)c1 | 76.0* | -76.0 | -2.6 | -7.8 | 6.4 | 2.2
COC(=O)Nc1nc(-c2ccccc2)c(C(=O)c2ccc(Cl)cc2)s1 | -2.5 | 2.5 | 7.3 | . | -0.8 | ?
SMILES | SR-BI HDL uptake | SR-BI uptake up | V-ATPase pHluor | CaV13 ICDI inh | NTR1 agonist | Vif inh
CC(C)(C)Cc1c(C2CCCCC2)nc2ccc(Cl)cn12 | . | . | . | -4.1 | . | .
N#C/C(=C\Nc1ccc(Cl)cc1)S(=O)(=O)c1ccccn1 | . | . | 0.0 | -5.3 | 1.9 | -10.6
CC(=O)c1sc(NC(=O)COc2ccc(Br)cc2)nc1C | 16.0 | -16.0 | . | 5.5 | -0.9 | -4.3
O=S(=O)(c1ccc(F)cc1)N1CCC(n2cnc3ccccc32)CC1 | -8.3 | 8.3 | -0.4 | -5.9 | -2.9 | 29.3
CC(Sc1ccc(S(=O)(=O)N(C)C)cn1)C(=O)NC1CCCC1 (stereo not given) | -33.0 | 33.0 | -1.9 | -5.0 | -1.4 | -3.6
O=C(Nc1sc2c(c1C(=O)NCc1ccco1)CCCC2)c1ccc2c(c1)OCO2 | 82.3* | -82.3 | -1.1 | -3.5 | 16.7 | 12.8
CCn1c(=NC(=O)C2COc3ccccc3O2)sc2c(OC)ccc(OC)c21 (stereo not given) | 9.7 | -9.7 | -2.1 | -2.3 | 16.4 | 70.8*
COc1ccc(/C=N/NC(=O)c2nnn(-c3nonc3N)c2-c2cccc(OC)c2)cc1 | 30.0 | -30.0 | 3.0 | -3.1 | 4.7 | 5.6
COC(=O)c1cc(=O)n(Cc2ccc3c(c2)OCO3)c(=Nc2ccc(F)c(Cl)c2)s1 | 15.0 | -15.0 | -3.5 | 37.5* | 5.6 | -9.1
COc1ccccc1N1CCN(C(=O)CCCCCn2c(=S)[nH]c3cc4c(cc3c2=O)OCO4)CC1 | . | . | . | -4.4 | . | 63.6*
O=C(NCC1CCCCC1)c1cc([N+](=O)[O-])ccc1Cl | 8.8 | -8.8 | 2.1 | -3.2 | 2.5 | -6.8
Cc1ccc(C)c(NC(=O)CCc2c(C)nn(-c3ccc(N4CCCCC4)nn3)c2C)c1 | 83.0* | -83.0 | 2.7 | -6.9 | 0.0 | -5.8
COc1ccc(NC(=O)CSc2nnc(-c3cccs3)n2N)cc1S(N)(=O)=O | 4.3 | -4.3 | -2.5 | -5.2 | 2.5 | 8.3
CCc1cccc(NC(=O)Cn2c(=O)n(CCC(=O)NCC3CCCO3)c(=O)c3cc(OC)c(OC)cc32)c1 (stereo not given) | -378.9 | 378.9* | -3.6 | -6.9 | -1.7 | 2.8
CC1CCN(c2ccc(NC(=O)c3ccc([N+](=O)[O-])o3)cc2)CC1 | 86.9* | -86.9 | 6.3 | -5.6 | 41.7* | -2.6
CC(=O)OCC(=O)N1CCN(C(=O)C(=O)c2cccc(C(F)(F)F)c2)CC1 | . | . | . | -9.3 | . | .
O=C(/C=C\c1ccc2c(c1)OCO2)Nc1c2c(nn1-c1ccc(Cl)cc1)CSC2 | 74.6* | -74.6 | 2.2 | -6.7 | 3.5 | 23.3
Cc1ccc([C@H]2C[C@@H](n3cc(COC(=O)c4ccccc4)nn3)[C@H](O)CN2Cc2cccs2)cc1 | . | . | -0.2 | -8.2 | . | -2.8
COc1cc2c(cc1OC)/C(=C/C(=O)c1ccc(OC)c([N+](=O)[O-])c1)NCC2 | 85.4* | -85.4 | -1.9 | -4.1 | 5.2 | 53.0*
COc1ccc(CCNC(=O)c2ccccc2NC(=O)C2=C(C)OCCS2)cc1OC | 11.1 | -11.1 | 3.2 | -7.0 | 1.0 | 14.5
CCN(CC)C(=O)[C@H]1C[C@@H]2[C@H](C[C@@H](c3ccccc3)[C@H]1C)N(c1ccc(F)cc1)C(=O)N2C/C=C(\C)CCC=C(C)C | . | . | . | -5.8 | . | .
